Laboratory results taken from ChEMBL document CHEMBL3352635 (Bioorg Med Chem Lett, 2014).
Each block holds one compound with its values, some of them ahead of it. Calls of active or inactive are those of the source. The calls are words filed in the database; no cut-off is given here.

Experiments:
[1] = Metabolic stability in simulated gastric fluid assessed as compound remaining at pH 1.2 after 20 mins by HPLC analysis; type: ADME; details: read-out: Stability
Outline: (§1)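 Compounds incubated at 37 °C in simulated gastric fluid (pH 1.2), simulated intestinal fluid (pH 6.8) or 100% human plasma for up to 180 min. […] Half-life estimated from the decay.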

[2] = Metabolic stability in simulated intestinal fluid assessed as compound remaining at pH 6.8 measured immediately by HPLC analysis; type: ADME; details: read-out: Stability; outline: as §1
Rattus norvegicus [3] = experiment: Antiinflammatory activity in Sprague-Dawley rat assessed as plasma nitrate/nitrite AUC at 14.94 mg/kg, po by Griess assay (reference value: 371.1 uM.h); type: functional, organism-based; parameters: dose 14.94 mg/kg
Outline: (§2)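 Sprague–Dawley rats given compounds orally, with vehicle-dosed controls. […] Plasma nitrate/nitrite (NOx) measured by the Griess method as an indirect measure of NO released, over 8 h (sampling included 1, 2, 4 and 6 h). Plasma nitrate/nitrite AUC in µM*h.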

[4] = Metabolic stability in simulated intestinal fluid assessed as compound remaining at pH 6.8 after 5 mins by HPLC analysis; type: ADME; details: read-out: Stability; outline: as §1
[5] = Stability of the compound assessed as compound remaining at RT measured immediately; type: physicochemical; details: read-out: Stability
Outline: (§3)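 Solid-state storage stability at room temperature and at 50 °C, followed for up to 1 month (25 days for one compound). Remaining compound measured, along with the amounts of parent drug and salicylic acid generated.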

Rattus norvegicus [6] = experiment: Antiplatelet activity in Sprague-Dawley rat assessed as inhibition of TXB2 formation at 44.82 mg/kg, po od after 7 days by EIA relative to vehicle-treated control; type: functional; details: 168 h
Outline: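 Sprague–Dawley rats dosed orally once daily for 7 days with aspirin 30 mg/kg or prodrug 44.82 mg/kg (equimolar), with vehicle 1 ml/kg as control. Serum TXB2 levels estimated. Inhibition expressed as % reduction versus vehicle.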

[7] = Metabolic stability in simulated gastric fluid assessed as compound remaining at pH 1.2 after 10 mins by HPLC analysis; type: ADME; details: read-out: Stability; outline: as §1
[8] = AUC in Wistar rat at 44.83 mg/kg, po; type: ADME, organism-based; parameters: dose 44.83 mg/kg, route oral; details: plasma
Outline: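 Single oral dosing in Wistar rats to compare […]. Aspirin at 30 mg/kg or the prodrug at 44.83 mg/kg (equimolar to 30 mg/kg aspirin). Plasma aspirin measured over time. AUC in µg*h/mL.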

[9] = AUC in Sprague-Dawley rat at 44.83 mg/kg, po; type: ADME, organism-based; parameters: dose 44.83 mg/kg, route oral; details: plasma
Outline: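 Plasma parent-drug concentration followed over time up to 8 h. AUC in µg*h/mL from the concentration–time profile. Cmax and Tmax taken from the profile.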

[10] = Metabolic stability in simulated intestinal fluid assessed as compound remaining at pH 6.8 after 10 mins by HPLC analysis; type: ADME; details: read-out: Stability; outline: as §1
[11] = Stability of the compound assessed as compound remaining at 50 degC after 5 days; type: physicochemical; details: read-out: Stability; outline: as §3
[12] = Stability of the compound assessed as compound remaining at RT after 1 month; type: physicochemical; details: read-out: Stability; outline: as §3
[13] = Half life in simulated intestinal fluid at pH 6.8 by HPLC analysis; type: ADME; outline: as §1
[14] = Stability of the compound assessed as compound remaining at RT after 18 days; type: physicochemical; details: read-out: Stability
Rattus norvegicus [15] = experiment: Antiinflammatory activity in Sprague-Dawley rat assessed as plasma nitrate/nitrite at 14.94 mg/kg, po up to 8 hrs; type: functional; outline: as §2
[16] = Metabolic stability in simulated intestinal fluid assessed as compound remaining at pH 6.8 after 120 mins by HPLC analysis; type: ADME; details: read-out: Stability; outline: as §1
[17] = Half life in simulated gastric fluid at pH 1.2 by HPLC analysis; type: ADME; outline: as §1
[18] = Metabolic stability in simulated gastric fluid assessed as compound remaining at pH 1.2 after 60 mins by HPLC analysis; type: ADME; details: read-out: Stability; outline: as §1
Rattus norvegicus [19] = experiment: Toxicity in rat assessed as gastric lesion and ulcer area at 298.8 mg/kg, po after 5 hrs; type: organism-based, Stomach; parameters: dose 298.8 mg/kg, route oral; details: in vivo
[20] = Metabolic stability in simulated gastric fluid assessed as compound remaining at pH 1.2 measured immediately by HPLC analysis; type: ADME; details: read-out: Stability; outline: as §1
[21] = Stability of the compound assessed as compound remaining at 50 degC measured immediately; type: physicochemical; details: read-out: Stability; outline: as §3
[22] = Metabolic stability in simulated gastric fluid assessed as compound remaining at pH 1.2 after 5 mins by HPLC analysis; type: ADME; details: read-out: Stability; outline: as §1
[23] = Stability of the compound assessed as compound remaining at 50 degC after 1 month; type: physicochemical; details: read-out: Stability; outline: as §3
[24] = Metabolic stability in simulated gastric fluid assessed as compound remaining at pH 1.2 after 40 mins by HPLC analysis; type: ADME; details: read-out: Stability; outline: as §1
[25] = Metabolic stability in simulated gastric fluid assessed as compound remaining at pH 1.2 after 2 mins by HPLC analysis; type: ADME; details: read-out: Stability; outline: as §1
[26] = Stability of the compound assessed as compound remaining at 50 degC after 2 days; type: physicochemical; details: read-out: Stability
[27] = Metabolic stability in simulated intestinal fluid assessed as compound remaining at pH 6.8 after 20 mins by HPLC analysis; type: ADME; details: read-out: Stability; outline: as §1
[28] = Metabolic stability in simulated intestinal fluid assessed as compound remaining at pH 6.8 after 60 mins by HPLC analysis; type: ADME; details: read-out: Stability; outline: as §1
[29] = Stability of the compound assessed as compound remaining at RT after 3 days; type: physicochemical; details: read-out: Stability
[30] = Half life in human plasma by HPLC analysis; type: ADME, cell-free; outline: as §1
[31] = Metabolic stability in simulated intestinal fluid assessed as compound remaining at pH 6.8 after 2 mins by HPLC analysis; type: ADME; details: read-out: Stability; outline: as §1
[32] = Metabolic stability in simulated gastric fluid assessed as compound remaining at pH 1.2 after 120 mins by HPLC analysis; type: ADME; details: read-out: Stability; outline: as §1
[33] = Metabolic stability in simulated gastric fluid assessed as compound remaining at pH 1.2 after 15 mins by HPLC analysis; type: ADME; details: read-out: Stability; outline: as §1
[34] = Metabolic stability in simulated gastric fluid assessed as compound remaining at pH 1.2 after 30 mins by HPLC analysis; type: ADME; details: read-out: Stability; outline: as §1
[35] = Metabolic stability in simulated gastric fluid assessed as compound remaining at pH 1.2 after 180 mins by HPLC analysis; type: ADME; details: read-out: Stability; outline: as §1
[36] = Stability of the compound assessed as compound remaining at RT after 25 days; type: physicochemical; details: read-out: Drug metabolism; outline: as §3
Rattus norvegicus [37] = experiment: Antiinflammatory activity in Sprague-Dawley rat assessed as plasma nitrate/nitrite at 41.60 mg/kg, po after 1 hr; type: functional; details: dose 41.6 mg/kg; outline: as §2
Rattus norvegicus [38] = experiment: Antiinflammatory activity in Sprague-Dawley rat assessed as plasma nitrate/nitrite at 41.60 mg/kg, po after 2 hrs; type: functional; details: dose 41.6 mg/kg; outline: as §2
Rattus norvegicus [39] = experiment: Antiinflammatory activity in Sprague-Dawley rat assessed as plasma nitrate/nitrite at 41.60 mg/kg, po after 6 hrs relative to control; type: functional, organism-based; parameters: dose 41.6 mg/kg; outline: as §2
Rattus norvegicus [40] = experiment: Toxicity in rat assessed as gastric lesion and ulcer area at 138.67 mg/kg, po after 5 hrs; type: organism-based, Stomach; parameters: dose 138.67 mg/kg, route oral; details: in vivo
Rattus norvegicus [41] = experiment: Antiinflammatory activity in Sprague-Dawley rat assessed as plasma nitrate/nitrite at 41.60 mg/kg, po after 4 hrs; type: functional, organism-based; parameters: dose 41.6 mg/kg; outline: as §2
Rattus norvegicus [42] = experiment: Antiinflammatory activity in Sprague-Dawley rat assessed as plasma nitrate/nitrite AUC at 41.60 mg/kg, po by Griess assay (reference value: 371.1 uM.h); type: functional, organism-based; parameters: dose 41.6 mg/kg; outline: as §2
[43] = Stability of the compound assessed as compound remaining at 50 degC after 25 days; type: physicochemical; details: read-out: Drug metabolism; outline: as §3
[44] = Metabolic stability in simulated gastric fluid assessed as chlorambucil level; type: ADME, tissue-based, Stomach; details: simulated gi fluid

Compound: CC(=O)Oc1ccccc1C(=O)OC(C)O[N+](=O)[O-] (configuration not stated)
remaining at 20 min [1]: 14% | remaining at 0 min [2]: 100% | AUC (Rattus norvegicus [3]): 1480 µM·h | remaining at 5 min [4]: 82% | remaining at 0 days [5]: 99.1% | inhibition in vivo at 44.82 mg/kg (Rattus norvegicus [6]): 72.6% | remaining at 10 min [7]: 45% | AUC [8]: 398 µg·h/mL | AUC [9]: 89.8 µg·h/mL | remaining at 10 min [10]: 52% | remaining at 120 h [11]: 98.2% | remaining at 730.5 h [12]: 98.6% | half-life [13]: < 15 min | remaining at 432 h [14]: 99% | Activity (Rattus norvegicus [15]): 180 µM | remaining at 2 h [16]: 0% | half-life [17]: < 10 min | remaining at 1 h [18]: 0% | Activity (Rattus norvegicus [19]): 1 mm2 | remaining at 0 min [20]: 100% | remaining at 0 days [21]: 99.1% | remaining at 5 min [22]: 65% | remaining at 730.5 h [23]: 88.3% | remaining at 40 min [24]: 12% | remaining at 2 min [25]: 78% | remaining at 48 h [26]: 98.8% | remaining at 20 min [27]: 32% | remaining at 1 h [28]: 4% | remaining at 72 h [29]: 98.9% | half-life [30]: < 5 min | remaining at 2 min [31]: 91%

Compound: CC(OC(=O)CCCc1ccc(N(CCCl)CCCl)cc1)O[N+](=O)[O-] (configuration not stated)
t1/2 [44]: < 5 min

Second part, led by results:

remaining at 10 min [7]: 90% | remaining at 2 h [32]: 39% | remaining at 0.25 h [33]: 74% | half-life [17]: 60 min | remaining at 1 h [18]: 51% | remaining at 0 min [20]: 100% | remaining at 5 min [22]: 94% | remaining at 0.5 h [34]: 62% | remaining at 3 h [35]: 7%
Compound: CCC(OC(=O)[C@@H](C)c1ccc2cc(OC)ccc2c1)O[N+](=O)[O-] (some centres not stated)

remaining at 0 days [5]: 99.1% | remaining at 600 h [36]: 98.9% | remaining at 10 min [7]: 75% | remaining at 0.25 h [33]: 65% | half-life [17]: < 30 min | remaining at 1 h [18]: 0% | remaining at 0 min [20]: 100% | remaining at 0 days [21]: 99.1% | remaining at 5 min [22]: 85% | remaining at 0.5 h [34]: 33% | remaining at 600 h [43]: 99%
Compound: COc1ccc2cc([C@H](C)C(=O)OC(C)O[N+](=O)[O-])ccc2c1 (some centres not stated)
Activity (Rattus norvegicus [37]): 150 µM | Activity (Rattus norvegicus [38]): 120 µM | Activity (Rattus norvegicus [39]): inactive | Activity (Rattus norvegicus [40]): 39 mm2 | Activity (Rattus norvegicus [41]): inactive | AUC (Rattus norvegicus [42]): 687 µM·h

remaining at 10 min [7]: 94% | remaining at 2 h [32]: 58% | remaining at 0.25 h [33]: 83% | half-life [17]: < 180 min | remaining at 1 h [18]: 75% | remaining at 0 min [20]: 100% | remaining at 5 min [22]: 96% | remaining at 0.5 h [34]: 83% | remaining at 3 h [35]: 39%
Compound: CCCC(OC(=O)[C@@H](C)c1ccc2cc(OC)ccc2c1)O[N+](=O)[O-] (some centres not stated)
